{
  "source": "PubChem BioAssay AID623971",
  "about": "(Broad Institute, 2012)",
  "key": {"[1]": {"assay": "S. cerevisiae growth inhibition in glucose medium, dose response, OD600, powder samples, set 3 (AID 623971)", "conditions": "S. cerevisiae growth in glucose, OD600, 48 h; at 3 µM (top of the series)", "outline": "(§1)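 Assay system: Saccharomyces cerevisiae yeast cells, whole-organism growth assay | Medium: CSM growth medium supplemented with glucose | Incubation: Yeast exposure 48 h at 30 °C, static, humidified | Technique: OD600 absorbance | Read-out: Yeast growth inhibition, seen as decrease in OD600 signal | Benchmarks: Positive control amphotericin B at 10 µM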"}, "[2]": {"system": "S. cerevisiae growth in glucose, OD600, 48 h", "assay": "S. cerevisiae growth inhibition in glucose medium, dose response, OD600, powder samples, set 3 (AID 623971)", "outline": "as §1"}},
  "note": "Where “and” joins values, the source holds several entries; their conditions need not be identical. Equal values may be shown once. Calls of active or inactive are those of the source.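 How the source made its calls: active means compounds lowering yeast growth whose fitted half-maximal concentration is at most twice the top tested dose; inconclusive means flat curve with moderate growth inhibition, or a poor curve fit; inactive means the rest.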",
  "data": [
    {"molecule": "C/C=C/[C@@H]1[C@H]2C[C@@H](C)CC[C@@H]2C(C)=C[C@H]1C(=O)c1c(O)c(-c2ccc(O)cc2)c[nH]c1=O", "values": [
      {"measurement": "activity change, negative = growth inhibition", "setting": "[1]", "value": "-5.04% (inactive)"}
    ]},
    {"molecule": "CCOC(=O)N1C(=O)C2(CCCCC2)N(c2ccc(C)cc2)C1=S", "values": [
      {"measurement": "activity change, negative = growth inhibition", "setting": "[1]", "value": "-5.09% (inactive) and -19.8% (inactive)"}
    ]},
    {"molecule": "CCOC(=O)N1C(=O)C2(CCCCC2)N(c2ccc(F)cc2)C1=S", "values": [
      {"measurement": "activity change, negative = growth inhibition", "setting": "[1]", "value": "-4.53% (inactive)"}
    ]},
    {"molecule": "CCOC(=O)N1C(=O)C2(CCCCC2)N(c2ccccc2)C1=S", "values": [
      {"measurement": "activity change, negative = growth inhibition", "setting": "[1]", "value": "-11.6% (inactive)"}
    ]},
    {"molecule": "CCOC(=O)N1C(=O)C2(CCCCC2)N(c2ccc(Cl)cc2)C1=S", "values": [
      {"measurement": "activity change, negative = growth inhibition", "setting": "[1]", "value": "-15.5% (inactive)"}
    ]},
    {"molecule": "CC1/C=C/C=C\\C=C\\C=C\\C=C\\C=C\\C=C\\C(O[C@H]2OC(C)C(O)C(N)C2O)CC2OC(O)(CC(O)CC(O)C(O)CCC(O)CC(O)CC(=O)OC(C)C(C)C1O)CC(O)C2C(=O)O", "note": "(stereo partly drawn)", "values": [
      {"measurement": "AC50", "setting": "[2]", "value": 384, "unit": "nM"}
    ]},
    {"molecule": "CCOC(=O)N1C(=O)C2(CCCCC2)N(c2cccc(C)c2)C1=S", "values": [
      {"measurement": "activity change, negative = growth inhibition", "setting": "[1]", "value": "-4.85% (inactive)"}
    ]},
    {"molecule": "CCOC(=O)N1C(=O)C2(CCCCC2)N(c2ccc(C#N)cc2)C1=S", "values": [
      {"measurement": "activity change, negative = growth inhibition", "setting": "[1]", "value": "-21.5% (inactive)"}
    ]}
  ]
}
